One block for each compound: values may come before it. Where a SMILES comes first, the peptide text is derived from it.
Legend:
[1] = 1-Octanol-water distribution coefficient, log D of the compound at pH 7.4 by shake flask method; format: physicochemical
[2] = Apparent permeability across human Caco2 cells with low TEER resistance at 500 uM after 1 hr by HPLC-DAD analysis; format: ADME, cell-based; settings: Caco-2
Procedure, shortened: (§1)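 Caco-2 (passages 30–50) seeded at 6 × 10^4 cells/cm2 on 0.4-μm polycarbonate Transwell inserts and grown 21 days. Monolayer resistance varied by 15-min preincubation in HBSS pH 7.4 with 18 μM or 3.6 mM CaCl2. 500 μM compound added apically in HBSS at the same CaCl2. 1 h, 37°C, no stirring. TEER measured before and after, corrected for cell-free insert. Receiver quantified by HPLC-DAD. n = 3.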

[3] = Efflux ratio of apparent permeability from basolateral to apical side over apical to basolateral side in human Caco2 cells at 500 uM after 1 hr by HPLC-DAD analysis; format: ADME, cell-based; settings: Caco-2
[4] = Apparent permeability across human Caco2 cells with high TEER resistance at 500 uM after 1 hr by HPLC-DAD analysis; format: ADME, cell-based; settings: Caco-2; procedure, shortened: as §1
[5] = Apparent permeability from basolateral to apical side in human Caco2 cells at 500 uM at pH 7.4 after 1 hr by HPLC-DAD analysis; format: ADME, cell-based; settings: Caco-2, pH 7.4
Procedure, shortened: (§2)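 Differentiated Caco-2 monolayers after 21+ days on Transwells, equilibrated 15 min in HBSS with 1.8 mM CaCl2, pH 7.4. 500 μM compound (from DMSO stock) in the donor, apical or basal. Both sides pH 7.4. 1 h at 37°C, 5% CO2. Receiver measured by HPLC-DAD with recovery correction. Papp calculated from receiver amount over time versus initial donor amount. Mean ± S.D., n = 3.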

[6] = Apparent permeability from apical to basolateral side in human Caco2 cells at 500 uM at pH 7.4 after 1 hr by HPLC-DAD analysis; format: ADME, cell-based; settings: Caco-2, pH 7.4; procedure, shortened: as §2
[7] = 1-Octanol-water distribution coefficient, log D of the compound at pH 7.4; format: physicochemical
[8] = Oral bioavailability in human; format: ADME, organism-based; settings: in vivo
[9] = 1-octanol/water, read-out: logD

Compound: COc1ccc(/C=C/C(=O)O)cc1OC
- logD [1]: -1.01
- efflux ratio at 1 h, 500 µM [3]: 1.1
- Papp B→A at 1 h, 500 µM [5]: 21.7 ×10⁻⁶ cm/s
- Papp A→B at 1 h, 500 µM [6]: 19.9 ×10⁻⁶ cm/s

Compound: CC(=O)Oc1ccccc1C(=O)O [ASPIRIN]
- bioavailability [8]: 100%

Compound: O=C(O)/C=C/c1ccc(O)c(O)c1 [CAFFEIC ACID]
- Papp B→A at 1 h, 500 µM [5]: 1.7 ×10⁻⁶ cm/s
- Papp A→B at 1 h, 500 µM [6]: 1.4 ×10⁻⁶ cm/s

Compound: O=C(/C=C/c1ccc(O)c(O)c1)O[C@@H]1C[C@](O)(C(=O)O)C[C@@H](O)[C@H]1O [CHLOROGENIC ACID]
- logD [1]: -3.05
- Papp at 1 h, 500 µM [2]: 0.77 ×10⁻⁶ cm/s
- Papp at 1 h, 500 µM [4]: 0.25 ×10⁻⁶ cm/s
- Papp B→A at 1 h, 500 µM [5]: 0.33 ×10⁻⁶ cm/s
- Papp A→B at 1 h, 500 µM [6]: 0.38 ×10⁻⁶ cm/s

Compound: CN/C(=N/CCSCc1nc[nH]c1C)NC#N [CIMETIDINE]
- logD [7, 9]: -0.4

Compound: OC[C@H]1OC(O)[C@H](O)[C@@H](O)[C@@H]1O (some centres undefined) [DEXTROSE]
- logD [7, 9]: -2.83

Compound: CNC[C@H](O)c1ccc(O)c(O)c1 [EPINEPHRINE]
- logD [7, 9]: -2.59

Compound: COc1cc(/C=C/C(=O)O)ccc1O [FERULATE]
- logD [1]: -1.19
- Papp at 1 h, 500 µM [2]: 11.2 ×10⁻⁶ cm/s
- efflux ratio at 1 h, 500 µM [3]: 1
- Papp at 1 h, 500 µM [4]: 10.8 ×10⁻⁶ cm/s
- Papp B→A at 1 h, 500 µM [5]: 10.2 ×10⁻⁶ cm/s
- Papp A→B at 1 h, 500 µM [6]: 10 ×10⁻⁶ cm/s

Compound: CC(C)n1c(/C=C/C(O)CC(O)CC(=O)O)c(-c2ccc(F)cc2)c2ccccc21 (centres undefined) [FLUVASTATIN]
- logD [7, 9]: 1.09

Compound: NCC(=O)N1CCC[C@H]1C(=O)O [GLYCYL PROLINE] (H-Gly-Pro-OH)
- logD [7, 9]: -3.32

Compound: N=C(N)NCC1COc2ccccc2O1 (centres undefined) [GUANOXAN]
- logD [7, 9]: -0.83

Compound: N[C@@H](Cc1ccc(O)c(O)c1)C(=O)O [LEVODOPA]
- logD ([7]; octanol/water): -1.22

Compound: OC[C@@H](O)[C@@H](O)[C@H](O)[C@H](O)CO [MANNITOL]
- logD [7, 9]: -3.1
- bioavailability [8]: 16%

Compound: Cc1ccnc2c1NC(=O)c1cccnc1N2C1CC1 [NEVIRAPINE]
- logD [7, 9]: 1.81
- bioavailability [8]: > 90%

Compound: O=C(O)c1ccccc1O [SALICYLIC ACID]
- logD [1]: -2.34
- logD [7, 9]: -1.44
- bioavailability [8]: 100%

Compound: CC(=O)CC(c1ccccc1)c1c(O)c2ccccc2oc1=O (centres undefined) [WARFARIN]
- logD [7, 9]: 0.9

Other lines, results leading:

- logD [1]: -1.04
- Papp at 1 h, 500 µM [2]: 0.68 ×10⁻⁶ cm/s
- efflux ratio at 1 h, 500 µM [3]: 5.4
- Papp at 1 h, 500 µM [4]: 0.05 ×10⁻⁶ cm/s
- Papp B→A at 1 h, 500 µM [5]: 0.72 ×10⁻⁶ cm/s
- Papp A→B at 1 h, 500 µM [6]: 0.14 ×10⁻⁶ cm/s
Compound: O=C(/C=C/c1ccc(O)c(O)c1)O[C@@H]1C[C@](O)(C(=O)O)C[C@@H](OC(=O)/C=C/c2ccc(O)c(O)c2)[C@H]1O

- logD [7, 9]: 2.75
Compound: CC(C)(C)S(=O)(=O)C[C@@H](Cc1ccccc1)C(=O)N[C@@H](Cc1cnc[nH]1)C(=O)N[C@@H](CC1CCCCC1)[C@@H](O)[C@@H](O)C1CC1

- logD [7, 9]: -1.05
Compound: CSc1ccc2ncn(/C=C/C(=O)O)c(=O)c2c1

- logD [1]: -2.79
- Papp at 1 h, 500 µM [2]: 1.7 ×10⁻⁶ cm/s
- efflux ratio at 1 h, 500 µM [3]: 1.1
- Papp at 1 h, 500 µM [4]: 0.31 ×10⁻⁶ cm/s
- Papp B→A at 1 h, 500 µM [5]: 0.28 ×10⁻⁶ cm/s
- Papp A→B at 1 h, 500 µM [6]: 0.25 ×10⁻⁶ cm/s
Compound: COc1cc(/C=C/C(=O)O[C@@H]2C[C@](O)(C(=O)O)C[C@@H](O)[C@H]2O)ccc1O

- logD [1]: 1.08
Compound: C=CCc1ccccc1OCC(O)CNC(C)C (centres undefined) [ALPRENOLOL]

- bioavailability [8]: 100%
Compound: Cc1c(N(C)C)c(=O)n(-c2ccccc2)n1C [AMINOPYRINE]

- logD ([7]; octanol/water): 3.48
Compound: CCOC(=O)C1=C(C)NC(C)=C(C(=O)OC)C1c1cccc(Cl)c1Cl (centres undefined) [FELODIPINE]

- logD [7, 9]: 2.47
Compound: COC1=CC(=O)C[C@@H](C)[C@]12Oc1c(Cl)c(OC)cc(OC)c1C2=O [GRISEOFULVIN]

- logD [1]: -0.24
Compound: COCCc1ccc(OCC(O)CNC(C)C)cc1 (centres undefined) [METOPROLOL]

- logD ([7]; octanol/water): 3.66
Compound: COCC(=O)O[C@]1(CCN(C)CCCc2nc3ccccc3[nH]2)CCc2cc(F)ccc2[C@@H]1C(C)C [MIBEFRADIL]

- logD [7, 9]: 2.5
Compound: O=C1NC(=O)C(c2ccccc2)(c2ccccc2)N1 [PHENYTOIN]

- logD [7, 9]: 0
Compound: CN1C(C(=O)Nc2ccccn2)=C(O)c2ccccc2S1(=O)=O [PIROXICAM]

- logD [7, 9]: -1.4
Compound: CC(=O)Nc1ccc(OCC(O)CNC(C)C)cc1 (centres undefined) [PRACTOLOL]

- logD [7, 9]: 0.53
Compound: COC(=O)c1ccccc1-c1c2ccc(=N)cc-2oc2cc(N)ccc12 [RHODAMINE123]

- logD [7, 9]: 1.1
- bioavailability [8]: 55%
Compound: CC(C)(C)NCC(O)COc1ccc(NC(=O)NC2CCCCC2)cc1 (centres undefined) [TALINOLOL]

— ChEMBL document CHEMBL3526071, “Predicting phenolic acid absorption in Caco-2 cells: a theoretical permeability model and mechanistic study” (Drug Metab Dispos, 2012)
